Results from different studies.
Target: MAP kinase-activated protein kinase 5 (MAPKAPK5, Homo sapiens, UniProt Q8IW41)
One construct used (Q8IW41 1-473): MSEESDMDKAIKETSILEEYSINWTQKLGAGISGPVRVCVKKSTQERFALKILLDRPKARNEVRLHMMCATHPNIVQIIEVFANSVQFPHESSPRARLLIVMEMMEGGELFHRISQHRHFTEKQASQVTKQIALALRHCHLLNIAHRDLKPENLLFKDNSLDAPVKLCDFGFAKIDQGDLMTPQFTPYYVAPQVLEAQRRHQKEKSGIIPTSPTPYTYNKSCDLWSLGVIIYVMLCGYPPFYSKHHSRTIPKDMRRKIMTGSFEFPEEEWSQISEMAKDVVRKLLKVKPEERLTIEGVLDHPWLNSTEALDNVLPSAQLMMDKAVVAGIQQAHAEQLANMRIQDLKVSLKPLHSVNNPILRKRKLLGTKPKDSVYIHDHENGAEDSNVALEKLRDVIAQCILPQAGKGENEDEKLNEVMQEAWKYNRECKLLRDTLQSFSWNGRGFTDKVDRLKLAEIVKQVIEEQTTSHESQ

| SMILES | effect on | method | concentration | remaining binding [%] |
| --- | --- | --- | --- | --- |
| Nc1ncc2c(n1)-c1c([nH]c3ccc(C#CC4CC4)cc13)CCCC2 | binding | competition with immobilised ligand | 1 µM | 97 |
| CCN1CCN(Cc2ccc(C(=O)Nc3ccc(C)c(Oc4ccc5c(c4)CC(=O)N5)c3)cc2C(F)(F)F)CC1 | binding | competition with immobilised ligand | 1 µM | 100 |
| COc1cnc(Nc2cccc(S(N)(=O)=O)c2)nc1N1CCN(c2ccccc2)CC1 | binding | competition with immobilised ligand | 1 µM | 96 |
| C[C@H](c1cccc(C#N)c1)n1cc(Cl)cc(C(N)=O)c1=N | cell-free assay | competition with immobilised ligand | 1 µM | 84 |
| O=C(NCCCN1CCOCC1)c1ccc(Nc2nccc(-c3cc4ccccc4s3)n2)cc1 | binding | competition with immobilised ligand | 1 µM | 82 |
| CN(C)c1nccc(-c2cnc3ncccn23)n1 | binding | – | 1 µM | 93 |
| O=C(c1ccc(Nc2ncc(Cl)c(-c3ccc(Cl)s3)n2)cc1)N1CCC(N2CCCC2)CC1 | binding | competition with immobilised ligand | 1 µM | 100 |
| CNC(=O)[C@@H]1CC[C@@H](n2c(-c3ccc4cnccc4c3)nc3ccc(C(=O)NCc4cccc(C(N)=O)c4)cc32)C1 | binding | competition with immobilised ligand | 1 µM | 100 |
| O=C(c1ccc(Nc2nccc(-c3cc4ccccc4s3)n2)cc1)N1CCC(N2CCCC2)CC1 | binding | competition with immobilised ligand | 1 µM | 96 |
| CN(C)CC#Cc1ccc(OCCCc2sc(N3CCc4cccc(C(=O)Nc5nc6ccccc6s5)c4C3)nc2C(=O)O)c(F)c1 | cell-free assay | competition with immobilised ligand | 1 µM | 99 |
| COc1ncc2cc3ccccc3nc2c1C#N | cell-free assay | competition with immobilised ligand | 5 µM | 83 |
| c1cnn2ncc(-c3ccnc(N4CCC45COC5)n3)c2c1 | binding | – | 1 µM | 74 |
| O=C(NCC1CCOCC1)c1n[nH]cc1NC(=O)c1c(F)cccc1F | binding | competition with immobilised ligand | 1 µM | 72 |
| Cc1cnn2ncc(-c3ccnc(N(C)C)n3)c2c1 | binding | – | 1 µM | 77 |
| CS(=O)(=O)c1cc(C2(NC(=O)c3cncc4c3cnn4-c3ccc(F)cc3)CC2)ccn1 | cell-free assay | competition with immobilised ligand | 1 µM | 87 |
| N[C@@H]1CCN(c2nccc(-c3cnn4ncccc34)n2)C1 | binding | – | 1 µM | 100 |
| CSc1cccnc1N1CCN(Cc2nc3ccccc3[nH]2)CC1 | cell-free assay | competition with immobilised ligand | 1 µM | 84 |
| C[C@H]1CCN(c2nccc(-c3cnn4ncccc34)n2)C1 | binding | – | 1 µM | 69 |
| O=S(=O)(NC1CCC(c2cc(F)ccc2F)(S(=O)(=O)c2ccc(Cl)cc2)CC1)C(F)(F)F (stereo not shown) | cell-free assay | competition with immobilised ligand | 1 µM | 93 |
